# Activity calls are given as the source filed them. The rule behind the calls is not given here.
# How the values were obtained:
# [1] = Binding affinity to biotinylated 5'-Pu22-3'-labelled c-myc G-quadruplex DNA (unknown origin) after 240 secs by SPR assay
# Summary of the method: (§1)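 SPR: biotinylated Pu22 and biotinylated duplex folded in 50 mM Tris-HCl pH 7.4, 150 mM KCl, 0.005% Tween20, captured (~1000 RU) on separate flow cells with a blank reference; ligand 0.0625–10 μM in running buffer, 240 s association then 240 s dissociation at 25 °C; equilibrium KD derived.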
# [2] = Binding affinity to 5'-FPu22T-3'-labelled c-myc G-quadruplex DNA (unknown origin) assessed as change in melting temperature by FRET assay
# Summary of the method: (§2)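 Fluorescence melting on real-time PCR instrument; 0.4 μM labelled oligonucleotide (FPu22T or duplex-forming F10T), ligand 2.0 μM, in 10 mM Tris-HCl pH 7.4 with 10 or 60 mM KCl; ex 470/em 530 nm at 1 °C steps over 37–99 °C, 30 s equilibration each; ΔTm = Tm(DNA+ligand) − Tm(DNA).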
# [3] = Binding affinity to F10T duplex DNA (unknown origin) assessed as change in melting temperature by FRET assay; summary of the method: as §2
# [4] = Cytotoxicity against mouse primary mesangial cells assessed as reduction in cell viability after 48 hrs by MTT assay; format: toxicity
# [5] = Cytotoxicity against human Raji cells assessed as reduction in cell viability after 48 hrs by MTT assay; format: functional, cell-based
# [6] = Cytotoxicity against human CA46 cells assessed as reduction in cell viability after 48 hrs by MTT assay; format: functional, cell-based; conditions: CA46, 48 h
# [7] = Cytotoxicity against human HeLa cells assessed as reduction in cell viability after 48 hrs by MTT assay; format: functional, cell-based
# [8] = Cytotoxicity against human A549 cells assessed as reduction in cell viability after 48 hrs by MTT assay; format: functional, cell-based; conditions: A549, 48 h
# [9] = Selectivity ratio of Kd for double stranded DNA (unknown origin) to Kd for biotinylated 5'-Pu22-3'-labelled c-myc G-quadruplex DNA
# [10] = Binding affinity to 5'-FPu22T-3'-labelled c-myc G-quadruplex DNA (unknown origin) assessed as change in melting temperature at 2 uM in presence ds26 DNA of by FRET assay
# Summary of the method: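 FRET melting of 0.4 μM labelled FPu22T with ligand 2.0 μM, alone or with 10-fold (4 μM), 50-fold (20 μM) or 100-fold (40 μM) excess unlabelled duplex ds26 as competitor; Tris-HCl 10 mM pH 7.4 with 10 or 60 mM KCl; ex 470/em 530 nm read every 1 °C from 37–99 °C, 30 s hold; ΔTm = Tm(DNA+ligand) − Tm(DNA).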
# [11] = Binding affinity to biotinylated double stranded DNA (unknown origin) after 240 secs by SPR assay; summary of the method: as §1
# [12] = Binding affinity to 5'-Pu22-3' c-myc G-quadruplex DNA (unknown origin) assessed as maintainance of parallel c-myc G-quadruplex conformation at 2 equiv after 6 hrs in presence of KCl by CD-spectroscopic analysis
# Summary of the method: (§3)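 Pu22 at 3 μM final in 10 mM Tris-HCl buffer with ligand at 2 equiv, with 100 mM KCl or without KCl; heated 95 °C 5 min, slowly cooled, held ≥6 h; CD spectra 230–330 nm, 1 mm quartz cell, 1 nm bandwidth and step, 0.5 s/point, average of two scans.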
# [13] = Binding affinity to 5'-Pu22-3' c-myc G-quadruplex DNA (unknown origin) assessed as induction of parallel c-myc G-quadruplex conformation at 2 equiv after 6 hrs in absence of KCl by CD-spectroscopic analysis; summary of the method: as §3
SMILES,Kd [1] [µM],ΔTm [2] [°C],ΔTm [3] [°C],IC50 at 48 h [4] [µM],IC50 [5] [µM],IC50 [6] [µM],IC50 [7] [µM],IC50 [8] [µM],Selectivity ratio [9],Activity [10],Kd [11] [µM],Activity [12],Activity [13]
CN1CCN(CCOc2ccc(Nc3nc(-c4ccccc4O)nc4ccccc34)cc2)CC1,> 10,0.4,0.1,–,–,–,–,–,–,–,–,–,–
CCN(CC)CCC(=O)Nc1ccc(Nc2nc(-c3ccccc3N)nc3ccccc23)cc1,4.68,5.3,0.1,5.7,14.5,3.3,7.2,9.1,–,–,–,–,–
Oc1ccccc1-c1nc(Nc2ccc(OCCN3CCOCC3)cc2)c2ccccc2n1,–,0.7,0.1,–,–,–,–,–,–,–,–,–,–
CCN(CC)CCC(=O)Nc1ccc(Nc2nc(Cl)nc3ccccc23)cc1,5.52,1,0.1,> 50,> 50,31.3,> 50,45.3,–,–,–,–,–
CN(C)CCCNCCC(=O)Nc1ccc(Nc2nc(-c3ccccc3NC(=O)CCNCCCN(C)C)nc3ccccc23)cc1,0.57,21.8,3.7,> 50,> 50,> 50,> 50,> 50,10.3,Active,5.89,–,–
CCN(CC)CCC(=O)Nc1cc(Cl)ccc1-c1nc(NCCCN(C)C)c2ccccc2n1,0.49,11.4,3.7,–,–,–,–,–,18.7,–,9.18,–,–
CCN(CC)CC(=O)Nc1ccc(Nc2nc(-c3ccc(O)cc3)nc3ccccc23)cc1,6.3,7.2,0.7,12.9,12.9,13.3,21,27,–,–,–,–,–
CN(C)CCCNCCC(=O)Nc1ccc(C(=O)Nc2cc(Cl)ccc2-c2nc(NCCCN(C)C)c3ccccc3n2)cc1,–,16.6,0.6,–,–,–,–,–,–,–,–,–,–
CN(C)CCNCCC(=O)Nc1ccc(Nc2nc(-c3ccccc3NC(=O)CCNCCN(C)C)nc3ccccc23)cc1,0.14,19.4,0.8,> 50,> 50,28.2,> 50,> 50,–,Active,–,Active,Active
O=C(CCCN1CCCC1)Nc1ccc(Nc2nc(-c3ccccc3NC(=O)CCCN3CCCC3)nc3ccccc23)cc1,0.55,12.6,0.8,> 50,31.6,13.7,22.4,27.2,> 18.2,Active,> 10,–,–
CCN(CC)CCCOc1ccc(Nc2nc(N(CC)CC)nc3ccccc23)cc1,2.46,8.2,0.2,8.1,5.7,12.2,2.3,4.8,–,–,–,–,–
O=C(CN1CCOCC1)Nc1ccc(Nc2nc(-c3ccccc3NC(=O)CN3CCOCC3)nc3ccccc23)cc1,8.08,0.2,0.2,> 50,12,2.14,> 50,> 50,–,–,–,–,–
CCN(CC)CCNCCOc1ccc(Nc2nc(-c3ccccc3O)nc3ccccc23)cc1,> 10,0.4,0.2,–,–,–,–,–,–,–,–,–,–
CCN(CC)CCC(=O)Nc1ccc(Nc2nc(-c3ccccc3)nc3ccccc23)cc1,> 10,4.6,0.2,6.2,8.5,3.6,8.3,17.6,–,–,–,–,–
